CHRM4 antagonist = CHRM4 antagonism in calcium assay. P08173. CHO-hM4 cells, ACh EC80, Fluo-8 calcium fluorescence. inhibition, % at 3 µM. hit rate 0.73% among 360,000;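 active = inhibition above its plate's cutoff, the mean inhibition of sample wells plus 3 SD, cut at about 27% in these data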
M4 ag = CHRM4 agonism in calcium assay; CHO-K1 hM4/Gqi5, Fluo-8 calcium fluorescence; vehicle 0%, full acetylcholine response 100%; hit rate 0.14% among 360,000; activation, % at 3 µM; P08173;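 active = activation above the run mean over all test wells plus 3 SD, cut at about 32% in these data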;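 note: peak over basal fluorescence ratio per well then scaled between controls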
M4 PAM = CHRM4 positive allosteric modulation | P08173 | CHO-K1 hM4/Gqi5, Fluo-8 calcium fluorescence, ACh EC20; 0% = ACh EC20, 100% = maximal ACh | activation, % at 3 µM | hit rate 0.4% among 360,000;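 active = activation above its plate's cutoff, the mean activation of sample wells plus 3 SD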
TAAR1 antagonist = antagonists of human TAAR1. inhibition, % at 3 µM. hit rate 1.5% among 360,000. CHO RD-HGA16 TAAR1, Fluo-8 calcium fluorescence, antagonist;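 active = inhibition above a per-plate cutoff, the mean inhibition of test compounds on that plate plus 3 SD, cut at about 49% in these data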
Target sequence (Q96RJ0 whole entry, looked up): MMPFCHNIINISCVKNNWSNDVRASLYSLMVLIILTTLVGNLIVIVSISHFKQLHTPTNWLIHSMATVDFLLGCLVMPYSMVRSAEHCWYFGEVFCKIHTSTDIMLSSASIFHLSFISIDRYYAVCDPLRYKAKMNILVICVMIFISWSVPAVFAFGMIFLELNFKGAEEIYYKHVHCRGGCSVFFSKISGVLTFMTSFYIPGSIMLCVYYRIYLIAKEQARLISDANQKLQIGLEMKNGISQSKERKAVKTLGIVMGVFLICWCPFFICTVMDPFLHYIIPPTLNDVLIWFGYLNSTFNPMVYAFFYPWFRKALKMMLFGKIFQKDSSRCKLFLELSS
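System: RD-HGA16 CHO cells with stable hTAAR1 and Gα16 | Probe or stimulus: EC80 β-phenethylamine stimulus | Dosing: 3 µM, single point | Times: Dye loading 75 min at 37 °C, then 30 min room temperature | Measured by: Fluo-8 calcium-sensitive fluorescence | Read-out basis: % inhibition of agonist calcium response | Replicates: n of 1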
TAAR1 ag = human TAAR1 agonism | CHO RD-HGA16 TAAR1, Fluo-8 calcium fluorescence; vehicle wells 0%, saturating PEA agonist 100% | activation, % at 3 µM | AID 624467 | hit rate 0.99% among 360,000;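 active = activation above the mean activation of all test compounds in the run plus 3 SD, cut at about 38% in these data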
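Repeats: no replicates (n 1) | Material: CHO-derived RD-HGA16 cells with stable Gα16 and human TAAR1 | Technique: Kinetic Fluo-8 calcium fluorescence | Schedule: 17-24 h seeding, 75 min 37 °C dye, 30 min RT | Evaluation: % activation from peak over basal fluorescence ratio, DMSO-to-PEA scaled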
TAAR1 ag confirm = confirmation of human TAAR1 agonists | CHO RD-HGA16 TAAR1, Fluo-8 calcium fluorescence; scaled: DMSO 0%, maximal phenethylamine 100% | activation, % at 3 µM | AID 651783 | shares compounds with TAAR1 ag | hit rate 82% among 2,400;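 active = activation above a cutoff set at the run's mean compound activation plus 3 SD, cut at about 39% in these data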
Ga16 ag counter = nonselective agonism, TAAR1 counter-screen; CHO-Ga16 parental, Fluo-8 calcium fluorescence; normalized to maximal ATP response, DMSO zero; AID 651787; hit rate 50% among 2,400; activation, % at 3 µM; shares compounds with TAAR1 ag;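 active = activation above the run cutoff, the mean activation over all tested wells plus 3 SD, cut at about 12% in these data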
TAAR1 desens = human TAAR1 agonist that also desensitizes the receptor; shares compounds with TAAR1 ag; CHO RD-HGA16 hTAAR1, Fluo-8 calcium, beta-PEA response inhibition; inhibition, % at 3 µM; hit rate 46% among 2,400; AID 651951;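 active = inhibition above the run cutoff, the mean inhibition of all test compounds plus 3 SD, cut at about 49% in these data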;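 note: beta-PEA stimulus applied at its EC80; loss of beta-PEA calcium signal after compound pretreatment read as receptor desensitization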
Ga16 antag count = counter-screen for TAAR1 agonists: nonselective Ga16 antagonists; CHO-Ga16 ATP-induced calcium, Fluo-8 fluorescence; inhibition, % at 3 µM; hit rate 39% among 2,400; shares compounds with TAAR1 ag;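 active = inhibition above the plate's mean compound inhibition plus 3 SD, computed per plate, cut at about 22% in these data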
A number is an active result; i = inactive; nt = no result given; + = active, no number. The list is not random: actives were taken first. Their share in the collection is about 3%.

SMILES	CHRM4 antagonist	M4 ag	M4 PAM	TAAR1 antagonist	TAAR1 ag	TAAR1 ag confirm	Ga16 ag counter	TAAR1 desens	Ga16 antag count
O=C(Cn1cnc([N+](=O)[O-])c1)NCCc1ccccc1	i	i	i	nt	nt	nt	i	nt	i
N#CC1=C(N)NC(SCC(=O)O)=C(C#N)C12CCCC2	i	i	i	i	i	nt	nt	nt	nt
COc1ccc(C(=O)NNC(=S)NC(=O)c2ccc(OC)cc2)cc1	i	54	i	81	110	88	89	49	47
O=C1NC[C@H](c2ccccc2)OC(=O)[C@@H](Cc2ccc(F)cc2)CC/C=C/C[C@@H]1CC(=O)N(CCO)Cc1ccccc1	i	i	i	i	i	nt	nt	nt	nt
O=C(O)C1=C(C(=O)N2CCN(C(=O)c3ccco3)CC2)CCCC1	i	i	i	i	43	52	i	i	i
O=C(CCC(=O)Nc1ccc(Br)cc1)N/N=C/c1ccccc1F	i	i	i	i	i	nt	nt	nt	nt
COc1ccc(-c2csc(C(C)(O)c3ccncc3)n2)cc1OC (stereo unspecified)	i	i	i	i	i	nt	nt	nt	nt
Cc1cc2c(cc1S(=O)(=O)CCC(=O)NCCc1ccccc1)OCC(=O)N2	i	i	i	52	89	101	i	75	i
O=c1ccc2[n+]([O-])c3ccc(O)cc3oc-2c1	i	i	i	i	58	i	42	i	42
COc1ccc(-c2cc(C)no2)cc1S(=O)(=O)N(C)c1ccc(C)cc1	i	i	i	i	i	nt	nt	nt	nt
CCn1ncc([N+](=O)[O-])c1C(=O)N1CCc2ccccc2C1	i	i	i	i	42	i	i	i	i
COc1ccc(OCC(=O)NNC(=S)NC(=O)c2ccc(Br)o2)cc1	i	i	i	i	55	i	18	i	i
CC(C)n1cc(CN2CCC(C(=O)Nc3cccc(-c4cccc(Cl)c4)c3)CC2)cn1	i	i	i	i	59.7	56.0	27.4	i	31.8
CN(C)CCCN1C(=O)c2cccc3c(Br)ccc(c23)C1=O	i	i	i	i	i	nt	nt	nt	nt
CCCCC(=O)NC(=S)NNC(=O)c1ccc(OC)cc1	i	i	i	i	85	99	82	51	44
O=C1C(Oc2ccccc2)C(c2cccs2)N1Cc1ccc2c(c1)OCO2 (stereo unspecified)	i	i	i	i	i	nt	nt	nt	nt
CN(CCc1ccccc1)C(=O)CC1C(=O)NCCN1Cc1ccccn1 (stereo unspecified)	i	i	i	i	63	71	i	60	i
N#C/C(=C/c1cn[nH]c1-c1ccc(Br)cc1)C(=O)O	i	i	i	i	i	nt	nt	nt	nt
COc1cc(N/N=C/c2ccccc2O)ncn1	i	i	i	i	49.3	57.1	i	53.1	i
O=C(Cn1nnc2ccccc2c1=O)NCCc1ccc(Cl)cc1Cl	i	i	i	i	54	i	i	i	i
CCN(Cc1ccccc1)S(=O)(=O)c1ccc(C(=O)N(CCCN(C)C)c2nc3cc4c(cc3s2)OCCO4)cc1	i	i	i	i	i	nt	nt	nt	nt
COC(=O)C1=C(C)N(Cc2ccc(C(F)(F)F)cc2)C(=NCc2ccccc2)NC1c1cccc(F)c1 (stereo unspecified)	nt	nt	nt	66.0	40.3	i	17.9	i	38.8
CN(CCc1ccccc1)Cc1nc(-c2cnccn2)no1	i	i	i	i	53	i	i	i	i
O=C(Nc1ccc(Cl)cc1)C1C2CCCCC21 (stereo unspecified)	i	i	i	59	57	i	i	i	i
COc1cc(/C=C/C(=O)NC(=O)c2ccccc2O)ccc1O	i	i	i	i	i	nt	nt	nt	nt
SMILES	CHRM4 antagonist	M4 ag	M4 PAM	TAAR1 antagonist	TAAR1 ag	TAAR1 ag confirm	Ga16 ag counter	TAAR1 desens	Ga16 antag count
O=C(CCCC1=NS(=O)(=O)c2ccccc2N1)N1CCN(c2ccccc2)CC1	i	i	i	i	i	nt	nt	nt	nt
COc1ccc(/C=N/NS(=O)(=O)c2ccccc2)cc1OS(=O)(=O)c1ccccc1	i	i	i	i	i	nt	nt	nt	nt
CC(Oc1ccc(Cl)cc1Cl)C(=O)Nc1ccc(N2CCN(C)CC2)cc1 (stereo unspecified)	i	i	i	i	53	60	i	i	i
CCc1cc2c(NCCC(=O)O)nc(C)nc2s1	i	i	i	i	48.6	103.7	46.6	i	i
O=C(CNC(=O)c1ccccc1Br)N/N=C/c1cc(Br)ccc1O	i	i	i	i	i	nt	nt	nt	nt
OC(COC(c1ccc(Cl)cc1)c1ccc(Cl)cc1)CN1CCc2ccccc2C1 (stereo unspecified)	i	i	i	i	82	81	i	49	i
Cc1cc(C)n(CC(=O)N/N=C/c2ccc3c(c2)OCO3)n1	i	i	i	i	i	nt	nt	nt	nt
COc1cccc(C(O)c2nc(-c3cc4ccccc4o3)cs2)c1 (stereo unspecified)	i	i	i	i	i	nt	nt	nt	nt
CC(=O)c1cnc2c(-c3ccccc3)c(C(F)(F)F)nn2c1C	i	i	i	i	i	nt	nt	nt	nt
CCN(CC)CCNC(=O)c1ccc(NC(=O)c2cccc(S(=O)(=O)N3CCc4ccccc43)c2)cc1	61.3	i	i	i	60.3	59.5	i	i	i
Nc1ccccc1CCc1ccccc1N	i	i	i	i	i	nt	nt	nt	nt
NCCc1cnc[nH]1	i	i	i	i	i	nt	nt	nt	nt
COC(=O)C[C@@H]1C=C[C@@H](NC(C)=O)[C@@H](CO)O1	i	i	i	i	i	nt	nt	nt	nt
O=c1[nH]c(CSc2ncn[nH]2)nc2ccccc12	i	i	i	i	42.4	i	i	i	i

Compound activity (PubChem)
